Screens: PubChem BioAssay, several laboratories
CHOP UPR activ: apoptotic UPR (CHOP) activation; CHO-CHOP luciferase reporter, luminescence; percent of tunicamycin response over DMSO baseline; AID 449763; activation, % at 10 µM; 0.34% of 330,000 active;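 active means at 10 µM dose, activation of 40% or more, normalized to positive control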
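Assay system: CHO-CHOP cells, stable luciferase reporter of PERK-eIF2a-CHOP signalling / Buffer or medium: F12 plus 10% serum / Compound dosing: one dose, 10 µM in 0.5% DMSO / Times: 6 h compound treatment, 37 °C / Technique: luciferase luminescence / Read-out: % reporter activation, DMSO baseline versus tunicamycin full activation / Benchmarks: tunicamycin and DMSO controls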
B2AR ag: human beta-2 adrenergic receptor agonism by FAP; P07550; Am2.2-beta2AR cells, FAP receptor internalization, flow cytometry; response, % (test concentration not listed); 0.43% of 340,000 active;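 active means response above a set limit, near 3 SD of response in nonfluorescent compounds, cut at about 42% in these data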
XBP1 UPR activ: adaptive UPR (XBP1) activation. CHO-XBP1 luciferase reporter, IRE1-XBP1 UPR activation, luminescence; percent of tunicamycin response, DMSO as zero. activation, % at 20 µM. 0.33% of 330,000 active. AID 463104;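 active means versus positive control, 20 µM dose yields 30% or more activation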
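assay system = CHO-XBP1 luciferase reporter cells | amount = 1000 cells/well | buffer or medium = F12 plus 10% FBS | compound dosing = single point, 20 µM final compound, 1% DMSO | incubation = 16-18 h cell attachment at 37 °C, then 6 h compound exposure | detection = Steady-Glo luminescence read | controls = tunicamycin 10 µg/mL and vehicle-only wells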
CHOP inh: blocks CHOP induction under ER stress; CHO-K1 CHOP-promoter luciferase, tunicamycin-induced, 15-18 h; inhibition, % at 10 µM; 3.8% of 220,000 active;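 active means compounds that reduced the stress-induced luciferase reporter signal by more than about 70% of percent inhibition, limit read from the data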
Dynein cargo inh: dynein cargo transport inhibition; 3617.4 mouse cells, GR-EGFP nuclear translocation imaging; test concentration mostly 20 µM; stimulated with dexamethasone, 1 µM; stronger effect = lower value; z-score, hits read low; 0.47% of 220,000 active;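 active means plate z-score of nuclear minus cytoplasmic receptor signal below a set negative limit, without overly bright fluorescence or cell loss, cut at about -3.5 in these data, passing the limit was not always enough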;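 further: z-score of nuclear minus cytoplasmic ring GR-EGFP intensity difference per well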
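Buffer or medium – tet-free medium with charcoal-stripped serum · Signal – automated 10x imaging of fixed Hoechst-stained cells · Also added – dexamethasone agonist, 1.0 µM final, for 30 min · Incubation – induction 48 h, compound 1 h, agonist 30 min · Read-out – GR-EGFP nuclear translocation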
pCIP destab: compounds decreasing mouse p/CIP protein stability | Q05BA5 | F442A p/CIP-EGFP cells, EGFP fluorescence, 16 h | decrease of EGFP signal, % at 10 µM | 0.01% of 290,000 active | AID 1984;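 active means EGFP signal decrease of at least 30% at 10 µM or well 3 SD below plate mean, unless failing retest; inactive means the rest, including hits failing retest or dose response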
Target sequence (Q05BA5 1-1403): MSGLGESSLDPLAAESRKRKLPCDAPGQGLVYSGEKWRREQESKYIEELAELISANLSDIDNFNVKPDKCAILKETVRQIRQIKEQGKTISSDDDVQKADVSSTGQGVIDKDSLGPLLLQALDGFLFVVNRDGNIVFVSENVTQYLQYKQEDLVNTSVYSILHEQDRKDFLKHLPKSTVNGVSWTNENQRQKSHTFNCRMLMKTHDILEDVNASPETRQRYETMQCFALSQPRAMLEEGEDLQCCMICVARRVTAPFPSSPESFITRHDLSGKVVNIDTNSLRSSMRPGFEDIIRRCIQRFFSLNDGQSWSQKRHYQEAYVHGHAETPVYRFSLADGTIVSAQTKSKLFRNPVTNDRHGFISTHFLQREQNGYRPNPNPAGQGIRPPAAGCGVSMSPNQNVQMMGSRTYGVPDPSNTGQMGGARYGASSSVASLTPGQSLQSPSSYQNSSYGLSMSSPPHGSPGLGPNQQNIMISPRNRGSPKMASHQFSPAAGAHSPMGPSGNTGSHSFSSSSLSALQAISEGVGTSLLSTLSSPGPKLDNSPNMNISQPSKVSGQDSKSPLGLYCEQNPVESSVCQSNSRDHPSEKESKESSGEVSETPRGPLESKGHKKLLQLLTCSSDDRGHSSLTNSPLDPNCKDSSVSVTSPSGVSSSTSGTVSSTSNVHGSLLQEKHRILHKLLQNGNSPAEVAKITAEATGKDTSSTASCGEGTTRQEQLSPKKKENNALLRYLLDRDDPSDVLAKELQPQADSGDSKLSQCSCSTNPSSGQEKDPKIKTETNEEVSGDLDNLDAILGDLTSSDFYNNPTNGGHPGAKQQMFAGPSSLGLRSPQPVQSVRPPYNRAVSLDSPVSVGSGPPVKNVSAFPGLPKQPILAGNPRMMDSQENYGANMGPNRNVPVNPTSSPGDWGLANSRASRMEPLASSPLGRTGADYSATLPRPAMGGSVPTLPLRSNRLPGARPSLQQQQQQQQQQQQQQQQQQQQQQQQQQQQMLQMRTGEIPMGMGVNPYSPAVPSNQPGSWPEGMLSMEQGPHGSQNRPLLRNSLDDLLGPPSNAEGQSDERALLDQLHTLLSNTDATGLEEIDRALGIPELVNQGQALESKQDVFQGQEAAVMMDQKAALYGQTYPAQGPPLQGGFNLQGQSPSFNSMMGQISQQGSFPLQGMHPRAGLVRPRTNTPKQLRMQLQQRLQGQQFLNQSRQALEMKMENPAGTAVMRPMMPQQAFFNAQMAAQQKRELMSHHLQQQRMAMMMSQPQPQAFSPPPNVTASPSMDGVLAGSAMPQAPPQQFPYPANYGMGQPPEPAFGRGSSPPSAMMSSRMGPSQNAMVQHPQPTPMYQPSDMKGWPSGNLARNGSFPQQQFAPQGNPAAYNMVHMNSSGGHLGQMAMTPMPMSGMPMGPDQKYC
A number is an active result; n = inactive; x = no result given; ! = not active in a repeat. The full list was thinned out, with hits kept by preference.

SMILES | CHOP UPR activ | B2AR ag | XBP1 UPR activ | CHOP inh | Dynein cargo inh | pCIP destab
CC1(C)Cc2c(c(N3CCOCC3)nc3sc4c(=O)[nH]cnc4c23)CS1 | n | n | n | n | n | n
Cc1ccc(C(=O)/C=C/c2ccc(-c3ccccc3[N+](=O)[O-])o2)cc1 | n | n | n | n | n | n
Cc1ccc(NC(=S)NNc2ncc(C(F)(F)F)cc2Cl)cc1 | n | n | n | n | n | n
Cc1c(C#N)c(O)n(CCO)c(=O)c1N=Nc1ccc2c(c1)COC2=O | n | n | n | 94 | n | n
CCc1ccc2[nH]c(=O)c(C(c3nnnn3CCOC)N3CCN(c4ccc(F)cc4)CC3)cc2c1 (stereo unspecified) | n | n | n | n | n | n
COc1cc(NC(=O)c2ncn[nH]2)cc(OC)c1OC | n | n | n | n | n | n
COc1ccccc1C(=O)NC(=O)COC(=O)Cn1cnc2c1c(=O)n(C)c(=O)n2C | n | n | n | x | x | x
O=C(/C(=C/O)N=Nc1ccc(Cl)cc1)c1ccncc1 | n | n | n | n | n | n
CSc1cccc(NC(=O)CN(Cc2ccc(Cl)cc2)S(C)(=O)=O)c1 | n | n | n | 93 | n | n
O=C(Nc1nc2c(Br)cc(Br)cc2c(=O)s1)C1CCC1 | n | n | n | 91 | n | n
COc1ccc(Cc2nnc(N/N=C/c3ccc(O)cc3)[nH]c2=O)cc1OC | n | n | n | 84 | n | n
Cc1ccc(Sc2cnc3ccccc3n2)cc1 | n | n | n | 86 | n | n
CCCCOC1(c2ccccc2)OC(=O)c2ccccc21 (stereo unspecified) | n | n | n | 81 | n | n
CC(=O)c1ccc(Sc2nnc(C)s2)c([N+](=O)[O-])c1 | n | n | n | n | n | n
NC(=S)N/N=C1/CCSc2ccc3ccccc3c21 | n | n | n | 75 | n | n
Cc1c(-c2cccc(Cl)c2)nc2ccccc2c1C(=O)OCC(=O)Nc1ccc2c(c1)OCO2 | n | n | n | 78 | n | n
CCOC(=O)/C(=C/C=C1\Sc2ccccc2N1CC)C(C)=O | n | n | n | n | n | n
Cc1ccsc1/C=N/Nc1cccc(C(=O)O)c1 | n | n | n | 89 | n | n
COc1ccc(C(O)(C(=O)NNc2ccc(C)cc2)c2cccs2)cc1 (stereo unspecified) | n | n | n | n | n | n
COc1cc2c(cc1OC)C(O)C(O)(CO)C(C(=O)O)C2c1cc(OC)c(OC)c(OC)c1 (stereo unspecified) | x | n | x | x | x | x
CCCN(C(=O)C1CCN(S(=O)(=O)c2ccc(OC)c(OC)c2)CC1)C1CCS(=O)(=O)C1 (stereo unspecified) | n | n | n | x | x | x
CCCOc1ccc(C(=O)NNC(=S)NC(=O)c2cc(-c3ccc(Cl)cc3)nc3ccccc23)cc1 | n | n | n | 72 | n | n
O/N=C/c1cc(Br)ccc1OCc1ccc(F)cc1 | n | n | n | x | n | x
CC(NC(=O)Nc1ccc(Cl)c(Cl)c1)C(c1ccccc1)N1CCOCC1 (stereo unspecified) | n | n | n | n | n | n
Cc1ccc(C(=O)NNC(=S)NC(=O)c2ccc(Cl)cc2)cc1 | n | n | n | 94 | n | n
SMILES | CHOP UPR activ | B2AR ag | XBP1 UPR activ | CHOP inh | Dynein cargo inh | pCIP destab
CCCCCNC(=O)Cn1c(=O)c2c(ncn2CC(C)C)n(Cc2ccccc2)c1=O | n | n | n | x | x | n
CNc1ccccc(C(=O)/C=C/c2ccccc2OC)c1=O | n | n | n | 88 | n | n
COc1ccc(CNC(=O)COC(=O)CN2C(=O)NC3(CCCC3)C2=O)cc1 | n | n | n | x | x | x
O=C(c1ccc(C23CC4CC(CC(C4)C2)C3)o1)N1CCOCC1 | n | n | n | 77 | n | n
Cc1cccc(NC(=O)Nc2ccc(C#N)cc2)n1 | n | n | n | 77 | n | n
O=C(COC(=O)c1ccccc1NCCO)Nc1cc(C(F)(F)F)ccc1N1CCOCC1 | n | n | n | x | x | n
CCOc1ccccc1-n1c(SCC(=O)Nc2ccccc2C(=O)O)nc2ccccc2c1=O | n | n | n | x | x | n
Cc1ccc(Nc2nc(N/N=C/c3c[nH]c4ccccc34)nc(N3CCOCC3)n2)cc1 | n | n | n | 95 | n | n
COCCNC(=O)/C(C#N)=c1\s/c(=C\c2ccccc2OC(F)F)c(=O)n1Cc1ccccc1 | n | x | n | 95 | n | n
O=[N+]([O-])c1cccc(-c2nnc(C34CC5CC(CC(C5)C3)C4)o2)c1 | n | n | n | n | n | n
COCCN=c1scc(-c2ccccc2)n1/N=C/c1c[nH]c2ccccc12 | n | n | n | 73 | n | n
CC(C)(C)OC(=O)N[C@@H](Cc1ccccc1)c1nnc(SCC(N)=O)o1 | n | n | n | n | n | n
Cc1nnc(SCC(=O)N/N=C/c2cn(-c3ccccc3)nc2-c2ccccc2)n1-c1ccccc1 | n | 64 | n | n | n | n
COc1cc(OC)c(-c2c3cc(O)c(=O)cc-3oc3cc(O)c(O)cc23)cc1OC | n | n | n | n | n | n
Cc1ccc(NC(=O)CCC(=O)OCC(=O)c2ccc(-c3ccccc3)cc2)cc1 | n | n | n | 85 | n | n
CC(=O)c1c(C)oc(C)c1CSCc1ccc(C(=O)O)o1 | n | n | n | n | n | n
CCN(CC(=O)Nc1c(C(=O)OC)[nH]c2ccc(Cl)cc12)c1ccc2c(c1)OCO2 | n | n | n | n | n | n
CCCC(NC(=S)NCC1CCCO1)C12CC3CC(CC(C3)C1)C2 (stereo unspecified) | n | n | n | 83 | n | n
COc1ccc(Br)cc1CNC(=O)CCc1nc(-c2ccc(C)cc2)no1 | n | n | n | 76 | n | n
CCCCCCCCCC(=O)N/N=C/c1ccc(C)s1 | n | n | n | 95 | n | n
COc1cc(/C=C2/C(=O)NN(c3ccc(C)c(Cl)c3)C2=O)cc([N+](=O)[O-])c1O | n | n | n | x | x | n
O=C(CCl)N=c1sccn1Cc1ccc(Cl)cc1Cl | 42 | 67 | n | n | n | n
COc1ccc(C2CC(c3cccs3)=NN2C(=O)CSc2nc3c(cnn3-c3ccccc3)c(=O)[nH]2)cc1 (stereo unspecified) | n | n | n | 76 | n | n
Cc1ccc(C(=O)NC(=C(Cl)Cl)S(=O)(=O)c2ccc(Cl)cc2)cc1 | n | n | n | 78 | n | n
CSc1nc(N2CCOCC2)c2c(c1C#N)CCCCC2 | n | n | n | 73 | n | n
CC(=O)Nc1cc(OC(C)=O)c2nonc2c1OC(C)=O | n | n | n | x | -5.1 | n
Cc1noc(C)c1CSc1nc2sc3c(c2c(=O)n1C)CCCC3 | n | n | n | 76 | n | n
CCc1nccn1-c1cc(C(C)(C)C)nc2c(-c3ccc(Cl)cc3)cnn12 | n | n | n | n | n | n
